In ChEMBL document CHEMBL1275278, “Synthesis and pharmacological evaluation of clubbed isopropylthiazole derived triazolothiadiazoles, triazolothiadiazines and mannich bases as potential antimicrobial and antitubercular agents” (Eur J Med Chem, 2010) one finds MIC data, which are given here for 11 compounds.

Format in all cases: functional
One assay relates to Saccharomyces cerevisiae. Kind of assay: Antifungal activity against Saccharomyces cerevisiae ATCC 9763 after 24 hrs by broth microdilution method. The conditions noted are these: ATCC 9763, 24 h. In general terms: Dilution methods test growth across graded concentrations, often in twofold steps.
The subject of the next assay is Pseudomonas aeruginosa. Kind of assay: Antibacterial activity against Pseudomonas aeruginosa ATCC 10145 after 24 hrs by broth microdilution method. The note with it: ATCC 10145, 24 h. The method in brief: (§1)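 Broth dilution in Mueller-Hinton broth. Tubes inoculated at 10⁵ cfu/mL and incubated 37 °C for 24 h. MIC taken as lowest concentration completely inhibiting growth. Media and media-plus-DMSO growth controls; ciprofloxacin and norfloxacin as reference standards.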

Another assay relates to Escherichia coli. The experiment in a line: Antibacterial activity against Escherichia coli ATCC 10536 after 24 hrs by broth microdilution method. The note with it: ATCC 10536, 24 h. A digest of the protocol:
as §1

The next assay concerns Klebsiella pneumoniae. The experiment in a line: Antibacterial activity against Klebsiella pneumoniae ATCC 10031 after 24 hrs by broth microdilution method. The conditions noted are these: ATCC 10031, 24 h. The method in brief:
as §1

A further assay deals with Bacillus subtilis. Kind of assay: Antibacterial activity against Bacillus subtilis ATCC 60511 after 24 hrs by broth microdilution method. The conditions noted are these: ATCC 60511, 24 h. The method in brief: as §1
The test system of a further assay is Enterococcus faecalis. The experiment in a line: Antibacterial activity against Streptococcus faecalis ATCC 14506 after 24 hrs by broth microdilution method. The note with it: ATCC 14506, 24 h. The method in brief:
as §1

A further assay concerns Staphylococcus aureus. The experiment in a line: Antibacterial activity against Staphylococcus aureus ATCC 11632 after 24 hrs by broth microdilution method. The conditions noted are these: ATCC 11632, 24 h. A digest of the protocol: as §1
A further assay concerns Candida tropicalis. The experiment in a line: Antifungal activity against Candida tropicalis ATCC 1369 after 24 hrs by broth microdilution method. The conditions noted are these: ATCC 1369, 24 h.
The next assay concerns Aspergillus niger. The experiment in a line: Antifungal activity against Aspergillus niger ATCC 6275 after 24 hrs by broth microdilution method. The conditions noted are these: ATCC 6275, 24 h.
Assay [1] deals with Mycobacterium tuberculosis. The experiment in a line: Antimycobacterial activity against Mycobacterium tuberculosis H37Rv after 21 days by broth dilution assay. The note with it: 504 h. A digest of the protocol: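 Frozen culture in Middlebrook 7H9 broth with 10% albumin-dextrose-catalase and 0.2% glycerol, thawed and diluted in broth to 10⁵ cfu/mL. Compounds dissolved in DMSO, twofold diluted in broth; final DMSO 1.3%. Tubes inoculated, incubated at 37 °C. Growth compared visually against drug-free and drug- and inoculum-free controls and isoniazid. MIC = lowest concentration inhibiting ≥99% of the starting bacterial population.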

SMILES strings stand for the structures. Converted amounts (≈) assume the structure as drawn.

Turning to `CC(C)c1csc(-c2nn(CN3CCN(C)CC3)c(=S)n2/N=C/c2ccccc2Cl)n1`, the minimum inhibitory concentration (MIC) turned out to be 125 µg/mL (≈ 263 µM) against Saccharomyces cerevisiae; 31.2 µg/mL (≈ 65.6 µM) in the assay with Pseudomonas aeruginosa; 125 µg/mL (≈ 263 µM) in the assay with Escherichia coli; 16 µg/mL (≈ 33.6 µM) in the assay with Klebsiella pneumoniae; 125 µg/mL (≈ 263 µM) in the assay on Bacillus subtilis; 31.2 µg/mL (≈ 65.6 µM) with Enterococcus faecalis. The minimal inhibitory concentration (MIC) in the assay on Staphylococcus aureus came out at 16 µg/mL (≈ 33.6 µM); in the assay with Candida tropicalis, 125 µg/mL (≈ 263 µM); in the assay on Aspergillus niger, 62.5 µg/mL (≈ 131 µM); in assay [1] it was 31.2 µg/mL (≈ 65.6 µM).

`COc1ccc(C2Nn3c(nnc3-c3nc(C(C)C)cs3)S2)cc1` (stereo not drawn): the MIC came out at 62.5 µg/mL (≈ 174 µM) against Saccharomyces cerevisiae; 62.5 µg/mL (≈ 174 µM) in the assay on Pseudomonas aeruginosa; 125 µg/mL (≈ 348 µM) in the assay with Escherichia coli; 250 µg/mL (≈ 695 µM) against Klebsiella pneumoniae; 62.5 µg/mL (≈ 174 µM) against Bacillus subtilis; 16 µg/mL (≈ 44.5 µM) against Enterococcus faecalis. The MIC is 31.2 µg/mL (≈ 86.9 µM) with Staphylococcus aureus, 125 µg/mL (≈ 348 µM) in the assay with Candida tropicalis and 125 µg/mL (≈ 348 µM) in the assay on Aspergillus niger.

As to `CC(C)c1csc(-c2nn(CN3CCOCC3)c(=S)n2/N=C/c2ccccc2Cl)n1`, the MIC is 125 µg/mL (≈ 270 µM) with Saccharomyces cerevisiae; 62.5 µg/mL (≈ 135 µM) in the assay on Pseudomonas aeruginosa; 62.5 µg/mL (≈ 135 µM) in the assay with Escherichia coli; 16 µg/mL (≈ 34.6 µM) with Klebsiella pneumoniae; 125 µg/mL (≈ 270 µM) with Bacillus subtilis; 62.5 µg/mL (≈ 135 µM) against Enterococcus faecalis. Further, the MIC against Staphylococcus aureus amounted to 31.2 µg/mL (≈ 67.5 µM); in the assay with Candida tropicalis it was 125 µg/mL (≈ 270 µM); with Aspergillus niger, 31.2 µg/mL (≈ 67.5 µM); in assay [1], 31.2 µg/mL (≈ 67.5 µM).

For `CC(C)c1csc(-c2n[nH]c(=S)n2NC(=O)c2ccc(O)cc2)n1`, the MIC is 31.2 µg/mL (≈ 86.5 µM) with Saccharomyces cerevisiae; 31.2 µg/mL (≈ 86.5 µM) with Pseudomonas aeruginosa; 31.2 µg/mL (≈ 86.5 µM) in the assay on Escherichia coli; 31.2 µg/mL (≈ 86.5 µM) in the assay on Klebsiella pneumoniae; 31.2 µg/mL (≈ 86.5 µM) in the assay with Bacillus subtilis; 62.5 µg/mL (≈ 173 µM) with Enterococcus faecalis. In addition, the MIC in the assay on Staphylococcus aureus turned out to be 125 µg/mL (≈ 346 µM); in the assay with Candida tropicalis it was 125 µg/mL (≈ 346 µM); against Aspergillus niger it was 125 µg/mL (≈ 346 µM); in assay [1], 62.5 µg/mL (≈ 173 µM).

Regarding `OC(Cn1cncn1)(Cn1cncn1)c1ccc(F)cc1F` [FLUCONAZOLE], the MIC against Saccharomyces cerevisiae, in the assay on Candida tropicalis and against Aspergillus niger was ≤ 1 µg/mL each time.

In the case of `CC(C)c1csc(-c2nnc3n2N=C(c2ccc([N+](=O)[O-])cc2)CS3)n1`, the MIC in the assay with Saccharomyces cerevisiae is 16 µg/mL (≈ 41.4 µM); against Pseudomonas aeruginosa it was 125 µg/mL (≈ 323 µM); against Escherichia coli, 16 µg/mL (≈ 41.4 µM); in the assay with Klebsiella pneumoniae, 31.2 µg/mL (≈ 80.9 µM); in the assay on Bacillus subtilis it was 16 µg/mL (≈ 41.4 µM); in the assay with Enterococcus faecalis it was 125 µg/mL (≈ 323 µM). For the same compound, the MIC is 125 µg/mL (≈ 323 µM) with Staphylococcus aureus, 31.2 µg/mL (≈ 80.9 µM) against Candida tropicalis, 62.5 µg/mL (≈ 162 µM) against Aspergillus niger and 31.2 µg/mL (≈ 80.9 µM) in assay [1].

As for `COc1cc(C2Nn3c(nnc3-c3nc(C(C)C)cs3)S2)cc(OC)c1OC` (stereo not drawn), the MIC in the assay with Saccharomyces cerevisiae was 16 µg/mL (≈ 38.1 µM); against Pseudomonas aeruginosa, 31.2 µg/mL (≈ 74.5 µM); in the assay on Escherichia coli, 125 µg/mL (≈ 298 µM); in the assay on Klebsiella pneumoniae it was 62.5 µg/mL (≈ 149 µM); against Bacillus subtilis, 31.2 µg/mL (≈ 74.5 µM); against Enterococcus faecalis, 31.2 µg/mL (≈ 74.5 µM). Also, the minimal inhibitory concentration (MIC) in the assay on Staphylococcus aureus came out at 31.2 µg/mL (≈ 74.5 µM); in the assay on Candida tropicalis, 16 µg/mL (≈ 38.1 µM); against Aspergillus niger it was 31.2 µg/mL (≈ 74.5 µM); in assay [1] it was 62.5 µg/mL (≈ 149 µM).

As to `CC(C)c1csc(-c2nnc3n2N=C(c2ccc(Br)cc2)CS3)n1`, the MIC against Saccharomyces cerevisiae turned out to be 62.5 µg/mL (≈ 149 µM); against Pseudomonas aeruginosa, 62.5 µg/mL (≈ 149 µM); with Escherichia coli, 31.2 µg/mL (≈ 74.3 µM); against Klebsiella pneumoniae, 16 µg/mL (≈ 38.1 µM); in the assay with Bacillus subtilis, 31.2 µg/mL (≈ 74.3 µM); against Enterococcus faecalis, 31.2 µg/mL (≈ 74.3 µM). Moreover, the MIC was 125 µg/mL (≈ 297 µM) in the assay with Staphylococcus aureus, 31.2 µg/mL (≈ 74.3 µM) with Candida tropicalis, 125 µg/mL (≈ 297 µM) in the assay with Aspergillus niger and 62.5 µg/mL (≈ 149 µM) in assay [1].

For `CC(C)c1csc(-c2n[nH]c(=S)n2NC(=O)c2ccccc2)n1`, the MIC turned out to be 62.5 µg/mL (≈ 181 µM) against Saccharomyces cerevisiae; 16 µg/mL (≈ 46.3 µM) in the assay on Pseudomonas aeruginosa; 31.2 µg/mL (≈ 90.5 µM) in the assay with Escherichia coli; 125 µg/mL (≈ 362 µM) in the assay on Klebsiella pneumoniae; 31.2 µg/mL (≈ 90.5 µM) with Bacillus subtilis; 31.2 µg/mL (≈ 90.5 µM) in the assay on Enterococcus faecalis. Besides, the MIC with Staphylococcus aureus came to 16 µg/mL (≈ 46.3 µM); in the assay on Candida tropicalis, 31.2 µg/mL (≈ 90.5 µM); with Aspergillus niger it was 16 µg/mL (≈ 46.3 µM); in assay [1] it was 16 µg/mL (≈ 46.3 µM).

In assay [1], `NNC(=O)c1ccncc1` [ISONIAZID] came in with an MIC of 0.25 µg/mL (≈ 1.82 µM).

On to `CC(C)c1csc(-c2nnc3n2NC(c2ccccc2Cl)S3)n1` (stereo not drawn), for which the MIC with Saccharomyces cerevisiae is 125 µg/mL (≈ 344 µM); with Pseudomonas aeruginosa, 62.5 µg/mL (≈ 172 µM); with Escherichia coli, 62.5 µg/mL (≈ 172 µM); against Klebsiella pneumoniae, 31.2 µg/mL (≈ 85.9 µM); against Bacillus subtilis, 125 µg/mL (≈ 344 µM); in the assay with Enterococcus faecalis, 31.2 µg/mL (≈ 85.9 µM). In addition, the minimal inhibitory concentration (MIC) against Staphylococcus aureus was found to be 31.2 µg/mL (≈ 85.9 µM); against Candida tropicalis it was 16 µg/mL (≈ 44 µM); against Aspergillus niger, 31.2 µg/mL (≈ 85.9 µM); in [1], 62.5 µg/mL (≈ 172 µM).

The MIC is the lowest concentration that inhibits growth of the organism. Low values mean greater potency, high ones weaker potency.
